According to ChEMBL document CHEMBL1122341, “Prostaglandin isosteres. 2. Chain-modified thiazolidinone prostaglandin analogues as renal vasodilators” (1983):

Tests used:
Canis familiaris [1] = test: Percent change in renal resistance in anesthetized dogs after infusion of compound at 25 nM/kg/min; type: functional, Canis lupus familiaris
Canis familiaris [2] = test: Percent change in renal resistance in anesthetized dogs after infusion of compound at 50 nM/kg/min; type: functional, Canis lupus familiaris
Canis familiaris [3] = test: Effect on renal blood flow in conscious dogs dosed at 5 mg/kg, observed at 3-4 h; type: functional, Canis lupus familiaris
Procedure, shortened: (§1)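 Conscious dogs; aortic catheter for blood pressure and heart rate, with renal and lower aortic blood flow monitored. After a 30-min control period the compound was given orally and the variables were followed for a further 5 h, recorded every 2 min. Readings were averaged over the control period and each hourly postdose period; means ± SE.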

Canis familiaris [4] = test: Effect on renal blood flow in conscious dogs dosed at 5 mg/kg, observed at 4-5 h; type: functional, Canis lupus familiaris; procedure, shortened: as §1
Canis familiaris [5] = test: Effect on renal plasma flow in conscious dogs dosed at 0.05 mg/kg (post-treatment); type: functional, Canis lupus familiaris
Procedure, shortened: (§2)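 Trained conscious female mongrel dogs, postabsorptive, given 500 mL tap water orally 1-1.5 h beforehand. Effective renal plasma flow was taken as renal p-aminohippurate clearance: priming 8 mg/kg iv, then 0.3 (mg/kg)/min in isotonic NaCl. Two 30-min control clearance periods, a single iv dose (Na salt, aqueous), then four 30-min periods. Plasma sampled at midpoints; means ± SEM.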

Canis familiaris [6] = test: Effect on renal plasma flow in conscious dogs dosed at 0.05 mg/kg (pretreatment); type: functional, Canis lupus familiaris; procedure, shortened: as §2
Canis familiaris [7] = test: Effect on renal plasma flow in conscious dogs dosed at 0.1 mg/kg (post-treatment); type: functional, Canis lupus familiaris; procedure, shortened: as §2
Canis familiaris [8] = test: Effect on renal plasma flow in conscious dogs dosed at 0.1 mg/kg (pretreatment); type: functional, Canis lupus familiaris; procedure, shortened: as §2
Canis familiaris [9] = test: Effect on renal plasma flow in conscious dogs dosed at 0.2 mg/kg (post-treatment); type: functional, Canis lupus familiaris; procedure, shortened: as §2
Canis familiaris [10] = test: Effect on renal plasma flow in conscious dogs dosed at 0.2 mg/kg (pretreatment); type: functional, Canis lupus familiaris; procedure, shortened: as §2
Canis familiaris [11] = test: Effect on lower arterial blood pressure in conscious dogs dosed at 5 mg/kg, observed at 0-1 h; type: functional, Canis lupus familiaris; procedure, shortened: as §1
Canis familiaris [12] = test: Effect on lower arterial blood pressure in conscious dogs dosed at 5 mg/kg, observed at 1-2 h; type: functional, Canis lupus familiaris; procedure, shortened: as §1
Canis familiaris [13] = test: Effect on lower arterial blood pressure in conscious dogs dosed at 5 mg/kg, observed at 2-3 h; type: functional, Canis lupus familiaris; procedure, shortened: as §1
Canis familiaris [14] = test: Effect on lower arterial blood pressure in conscious dogs dosed at 5 mg/kg, observed at 3-4 h; type: functional, Canis lupus familiaris; procedure, shortened: as §1
Canis familiaris [15] = test: Effect on lower arterial blood pressure in conscious dogs dosed at 5 mg/kg, observed at 4-5 h; type: functional, Canis lupus familiaris; procedure, shortened: as §1
Canis familiaris [16] = test: Effect on heart rate in conscious dogs dosed at 5 mg/kg, observed at 0-1 h; type: functional, Canis lupus familiaris; procedure, shortened: as §1
Canis familiaris [17] = test: Effect on heart rate in conscious dogs dosed at 5 mg/kg, observed at 1-2 h; type: functional, Canis lupus familiaris; procedure, shortened: as §1
Canis familiaris [18] = test: Effect on heart rate in conscious dogs dosed at 5 mg/kg, observed at 2-3 h; type: functional, Canis lupus familiaris; procedure, shortened: as §1
Canis familiaris [19] = test: Effect on heart rate in conscious dogs dosed at 5 mg/kg, observed at 3-4 h; type: functional, Canis lupus familiaris; procedure, shortened: as §1
Canis familiaris [20] = test: Effect on heart rate in conscious dogs dosed at 5 mg/kg, observed at 4-5 h; type: functional, Canis lupus familiaris; procedure, shortened: as §1
Canis familiaris [21] = test: Effect on lower aortic blood flow in conscious dogs dosed at 5 mg/kg, observed at 0-1 h; type: functional, Canis lupus familiaris, Aorta; procedure, shortened: as §1
Canis familiaris [22] = test: Effect on lower aortic blood flow in conscious dogs dosed at 5 mg/kg, observed at 1-2 h; type: functional, Canis lupus familiaris, Aorta; procedure, shortened: as §1
Canis familiaris [23] = test: Effect on lower aortic blood flow in conscious dogs dosed at 5 mg/kg, observed at 2-3 h; type: functional, Canis lupus familiaris, Aorta; procedure, shortened: as §1
Canis familiaris [24] = test: Effect on lower aortic blood flow in conscious dogs dosed at 5 mg/kg, observed at 3-4 h; type: functional, Canis lupus familiaris, Aorta; procedure, shortened: as §1
Canis familiaris [25] = test: Effect on lower aortic blood flow in conscious dogs dosed at 5 mg/kg, observed at 4-5 h; type: functional, Canis lupus familiaris, Aorta; procedure, shortened: as §1
Canis familiaris [26] = test: Effect on renal blood flow in conscious dogs dosed at 5 mg/kg, observed at 0-1 h; type: functional, Canis lupus familiaris; procedure, shortened: as §1
Canis familiaris [27] = test: Effect on renal blood flow in conscious dogs dosed at 5 mg/kg, observed at 1-2 h; type: functional, Canis lupus familiaris, Kidney; procedure, shortened: as §1
Canis familiaris [28] = test: Percent change in renal plasma flow in conscious dogs dosed at 0.1 mg/kg; type: functional, Canis lupus familiaris; procedure, shortened: as §2
Canis familiaris [29] = test: Percent change in renal plasma flow in conscious dogs dosed at 0.2 mg/kg; type: functional, Canis lupus familiaris; procedure, shortened: as §2
Canis familiaris [30] = test: Percent change in renal plasma flow in conscious dogs dosed at 0.05 mg/kg; type: functional, Canis lupus familiaris; procedure, shortened: as §2
Canis familiaris [31] = test: Effect on renal blood flow in conscious dogs dosed at 5 mg/kg, observed at 2-3 h; type: functional, Canis lupus familiaris, Kidney; procedure, shortened: as §1
Canis familiaris [32] = test: Percent change in renal resistance in anesthetized dogs after infusion of compound at 10 nM/kg/min; type: functional, Canis lupus familiaris
Procedure, shortened: (§3)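 Vinbarbital-anesthetized dogs with an electromagnetic flow probe on the left renal artery and an aortic catheter for pressure. Saline was infused intrarenally for 30 min as pretreatment. Percent change was calculated from the maximum decrease in renal resistance versus pretreatment.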

Canis familiaris [33] = test: Effect on renal plasma flow in conscious dogs dosed at 0.4 mg/kg (post-treatment); type: functional, Canis lupus familiaris; procedure, shortened: as §2
Canis familiaris [34] = test: Effect on renal plasma flow in conscious dogs dosed at 0.4 mg/kg (pretreatment); type: functional, Canis lupus familiaris; procedure, shortened: as §2
Canis familiaris [35] = test: Effect on renal plasma flow in conscious dogs dosed at 10 mg/kg (post-treatment); type: functional, Canis lupus familiaris; procedure, shortened: as §2
Canis familiaris [36] = test: Effect on renal plasma flow in conscious dogs dosed at 10 mg/kg (pretreatment); type: functional, Canis lupus familiaris; procedure, shortened: as §2
Canis familiaris [37] = test: Percent change in renal plasma flow in conscious dogs dosed at 0.4 mg/kg; type: functional, Canis lupus familiaris; procedure, shortened: as §2
Canis familiaris [38] = test: Percent change in renal plasma flow in conscious dogs dosed at 10 mg/kg; type: functional, Canis lupus familiaris; procedure, shortened: as §2
Canis familiaris [39] = test: Effect on renal plasma flow in conscious dogs dosed at 0.025 mg/kg (pretreatment); type: functional, Canis lupus familiaris; procedure, shortened: as §2
Canis familiaris [40] = test: Effect on renal plasma flow in conscious dogs dosed at 0.025 mg/kg (post-treatment); type: functional, Canis lupus familiaris; procedure, shortened: as §2
Canis familiaris [41] = test: Percent change in renal plasma flow in conscious dogs dosed at 0.025 mg/kg; type: functional, Canis lupus familiaris; procedure, shortened: as §2
Canis familiaris [42] = test: Percent change in renal resistance in anesthetized dogs after infusion of compound at 60 nM/kg/min; type: functional, Canis lupus familiaris; settings: in the assay text read “60 ng/kg/min” for “60 nM/kg/min”; procedure, shortened: as §3
Canis familiaris [43] = test: Percent change in renal resistance in anesthetized dogs after infusion of compound at 110 nM/kg/min; type: functional, Canis lupus familiaris; procedure, shortened: as §3
[44] = dose 1 mg/kg, in the assay text read “dosed at 1 mg/kg” for “dosed at 5 mg/kg”

SMILES	Mean RBF (Canis familiaris [3])	Mean RBF (Canis familiaris [4])	Activity (Canis familiaris [9])	Mean blood pressure (Canis familiaris [11])	Mean blood pressure (Canis familiaris [12])	Mean blood pressure (Canis familiaris [13])	Mean blood pressure (Canis familiaris [14])	Mean blood pressure (Canis familiaris [15])	Mean HR (Canis familiaris [16])	Mean HR (Canis familiaris [17])	Mean HR (Canis familiaris [18])	Mean HR (Canis familiaris [19])	Mean HR (Canis familiaris [20])	Mean LAF (Canis familiaris [21])	Mean LAF (Canis familiaris [22])	Mean LAF (Canis familiaris [23])	Mean LAF (Canis familiaris [24])	Mean LAF (Canis familiaris [25])	Mean RBF (Canis familiaris [26])	Mean RBF (Canis familiaris [27])	also measured
O=C(O)c1ccc(CCCC2SCC(=O)N2CCC2(O)CCCCC2)cc1 (stereo not drawn)	233 mL/min	242 mL/min	322 mL/min	105 mmHg	89 mmHg	97 mmHg	101 mmHg	98 mmHg	122 beats min-1	169 beats min-1	144 beats min-1	131 beats min-1	136 beats min-1	486 mL/min	597 mL/min	521 mL/min	492 mL/min	477 mL/min	179 mL/min	211 mL/min	Change (Canis familiaris [1]): -24%; Change (Canis familiaris [2]): -28%; Activity (Canis familiaris [5]): 240 mL/min; Activity (Canis familiaris [6]): 148 mL/min; Activity (Canis familiaris [7]): 216 mL/min; Activity (Canis familiaris [8]): 142 mL/min; Activity (Canis familiaris [10]): 136 mL/min; Change (Canis familiaris [28]): 52%; Change (Canis familiaris [29]): 137%; Change (Canis familiaris [30]): 62%; Mean RBF (Canis familiaris [31]; [44]): 226 mL/min; Change (Canis familiaris [32]): -13%
O=C(O)c1ccc(CCC[C@@H]2SCC(=O)N2CCC2(O)CCCCC2)cc1	–	–	146 mL/min	–	–	–	–	–	–	–	–	–	–	–	–	–	–	–	–	–	Activity (Canis familiaris [10]): 138 mL/min; Activity (Canis familiaris [33]): 147 mL/min; Activity (Canis familiaris [34]): 136 mL/min; Activity (Canis familiaris [35]): 151 mL/min; Activity (Canis familiaris [36]): 139 mL/min; Change (Canis familiaris [29]): 6%; Change (Canis familiaris [37]): 8%; Change (Canis familiaris [38]): 9%
CCCCCC(O)CCN1C(=O)CSC1CCCc1ccc(C(=O)O)cc1 (stereo not drawn)	183 mL/min	159 mL/min	–	118 mmHg	108 mmHg	116 mmHg	116 mmHg	116 mmHg	103 beats min-1	118 beats min-1	107 beats min-1	92 beats min-1	84 beats min-1	546 mL/min	560 mL/min	625 mL/min	521 mL/min	510 mL/min	201 mL/min	241 mL/min	Mean RBF (Canis familiaris [31]; dose 5 mg/kg): 209 mL/min
CCCCCC(O)CCN1C(=O)CSC1CCCCCCC(=O)O (stereo not drawn)	116 mL/min	111 mL/min	–	123 mmHg	146 mmHg	140 mmHg	133 mmHg	132 mmHg	126 beats min-1	79 beats min-1	85 beats min-1	82 beats min-1	76 beats min-1	420 mL/min	424 mL/min	432 mL/min	427 mL/min	386 mL/min	181 mL/min	110 mL/min	Mean RBF (Canis familiaris [31]; dose 5 mg/kg): 110 mL/min
O=C(O)c1ccc(CCC[C@H]2SCC(=O)N2CCC2(O)CCCCC2)cc1	–	–	292 mL/min	–	–	–	–	–	–	–	–	–	–	–	–	–	–	–	–	–	Activity (Canis familiaris [39]): 155 mL/min; Activity (Canis familiaris [40]): 239 mL/min; Activity (Canis familiaris [5]): 289 mL/min; Activity (Canis familiaris [6]): 178 mL/min; Activity (Canis familiaris [10]): 143 mL/min; Change (Canis familiaris [29]): 104%; Change (Canis familiaris [41]): 54%; Change (Canis familiaris [30]): 62%
O=C(O)CCCCCCC1SCC(=O)N1CCC1(O)CCCCC1 (stereo not drawn)	176 mL/min	160 mL/min	–	59 mmHg	74 mmHg	92 mmHg	100 mmHg	104 mmHg	180 beats min-1	185 beats min-1	113 beats min-1	94 beats min-1	88 beats min-1	772 mL/min	742 mL/min	530 mL/min	510 mL/min	388 mL/min	97 mL/min	150 mL/min	Mean RBF (Canis familiaris [31]; [44]): 199 mL/min
CCCCC[C@H](O)/C=C/[C@H]1[C@H](O)CC(=O)[C@@H]1C/C=C\CCCC(=O)O [DINOPROSTONE]	–	–	–	–	–	–	–	–	–	–	–	–	–	–	–	–	–	–	–	–	Change (Canis familiaris [42]): -29%; Change (Canis familiaris [43]): -35%; Change (Canis familiaris [32]): -13%
